# Measurements published in ChEMBL document CHEMBL4219146, “Synthesis and Pharmacological Evaluation of Heterocyclic Carboxamides: Positive Allosteric Modulators of the M1 Muscarinic Acetylcholine Receptor with Weak Agonist Activity and Diverse Modulatory Profiles” (J Med Chem, 2018).
# Active and inactive are the calls of the source. No cut-off for these calls is given here.
# Tests used:
# [1] = target: T1, Muscarinic acetylcholine receptor M1 (Homo sapiens) (UniProt P11229); experiment: Intrinsic activity at human muscarinic acetylcholine receptor M1 expressed in flpIn-CHO cells assessed as induction of IP1 accumulation at 10 uM after 1 hr by HTRF assay relative to control; format: functional, cell-based
# T1 sequence (whole entry): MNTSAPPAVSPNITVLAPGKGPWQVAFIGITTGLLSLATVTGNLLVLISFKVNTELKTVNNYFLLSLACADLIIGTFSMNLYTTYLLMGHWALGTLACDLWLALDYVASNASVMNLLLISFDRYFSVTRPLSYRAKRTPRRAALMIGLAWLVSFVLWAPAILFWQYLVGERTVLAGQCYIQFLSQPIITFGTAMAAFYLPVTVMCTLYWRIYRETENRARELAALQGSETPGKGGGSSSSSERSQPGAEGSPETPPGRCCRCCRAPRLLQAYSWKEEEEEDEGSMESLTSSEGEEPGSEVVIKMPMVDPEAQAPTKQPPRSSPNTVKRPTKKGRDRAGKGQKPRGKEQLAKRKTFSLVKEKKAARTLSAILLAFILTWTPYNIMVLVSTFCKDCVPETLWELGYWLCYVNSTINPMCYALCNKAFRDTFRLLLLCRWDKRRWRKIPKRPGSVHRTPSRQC
# In short: (§1)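 FlpIn CHO-hM1 cells, 25,000/well, seeded overnight, then preincubated 1 h at 37 °C in HEPES stimulation buffer with 50 mM LiCl, pH 7.4. ACh concentration-response curves run ± 10 µM modulator for 1 h at 37 °C. IP1 read by HTRF (665/620 nm) from lysates, interpolated from a standard curve and normalized to the ACh maximum. ∆pEC50 and ∆baseline taken versus ACh alone. ≥3 experiments, in duplicate.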
# [2] = target: T1, Muscarinic acetylcholine receptor M1 (Homo sapiens); experiment: Displacement of [3H]-NMS from human muscarinic acetylcholine receptor M1 expressed in flpIn-CHO cell membranes after 5 hrs in presence of acetylcholine at EC20 by liquid scintillation counting
# In short: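 Whole-cell binding in FlpIn CHO-hM1 cells, 50,000/well, plated overnight and PBS-washed. Modulator titrated with a fixed EC20 ACh plus 0.2 nM [3H]NMS for 5 h at room temperature in HEPES/NaCl/MgCl2 buffer, pH 7.4. 100 µM atropine defined nonspecific binding. Cells washed with ice-cold saline and counted by scintillation. Data fitted to the allosteric ternary complex model.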
# [3] = target: T1, Muscarinic acetylcholine receptor M1 (Homo sapiens); experiment: Positive allosteric modulation of human muscarinic acetylcholine receptor M1 expressed in flpIn-CHO cells assessed as potentiation of acetylcholine-mediated IP1 accumulation at 10 uM measured after 1 hr by based HTRF assay relative to control; format: functional, cell-based; in short: as §1
# [4] = target: T1, Muscarinic acetylcholine receptor M1 (Homo sapiens); experiment: Displacement of [3H]-NMS from human muscarinic acetylcholine receptor M1 […] after 5 hrs by liquid scintillation counting
# [5] = target: T1, Muscarinic acetylcholine receptor M1 (Homo sapiens); experiment: Allosteric agonist at human muscarinic acetylcholine receptor M1 expressed in CHO-NFAT cells assessed as induction of calcium mobilization after 4 mins by Fluo-4AM-based FLIPR assay; format: functional, cell-based
# [6] = target: T2, Muscarinic acetylcholine receptor M1 (Homo sapiens, UniProt P11229); experiment: Allosteric agonist at human muscarinic acetylcholine receptor M1 expressed in CHO cells assessed as induction of calcium mobilization after 2.5 mins by Fluo-4AM-based FLIPR assay; format: functional, cell-based
# T2 sequence (P11229 whole entry): T1 sequence (whole entry)
# [7] = target: T2, Muscarinic acetylcholine receptor M1; experiment: Positive allosteric modulation of human muscarinic acetylcholine receptor M1 expressed in CHO cells assessed as potentiation of acetylcholine-induced calcium mobilization preincubated for 2.5 mins followed by acetylcholine addition measured after 1 min by Fluo-4AM-based FLIPR assay; format: functional, cell-based
SMILES,Intrinsic activity [1],Activity [3],further results
Cn1cc(-c2ccc(Cn3cc(C(=O)NC4CCOCC4)c4ncccc43)cc2)cn1,Active,,
CN(C(=O)c1cn(Cc2ccc(-c3cnn(C)c3)cc2)c2cccnc12)C1CCCCC1,0.57,,pKb [2]: 4.91; log(IA) [1]: -0.24
Cn1cc(-c2ccc(Cn3cc(C(=O)N4CCCCC4)c4ncccc43)cc2)cn1,inactive,inactive,
Cn1cc(-c2ccc(Cn3cc(C(=O)NC4CCCCC4)c4ncccc43)cc2)cn1,Active,,
CNC(=O)c1cn(Cc2ccc(-c3cnn(C)c3)cc2)c2cccnc12,,Active,
Cn1cc(-c2ccc(Cn3nc(C(=O)N[C@H]4CCCC[C@@H]4O)c4ccccc43)cc2)cn1,Active,Active,
O=C(O)c1ccc(Cn2cc(C(=O)N[C@H]3CCCC[C@@H]3O)c3ncccc32)cc1,2.88,,pKb [2]: 4.63; log(IA) [1]: 0.46
Cn1cc(-c2ccc(Cn3cc(C(=O)N4CCCC4)c4ncccc43)cc2)cn1,inactive,Active,
Cn1cc(-c2ccc(Cn3ccc(C(=O)N[C@H]4CCCC[C@@H]4O)c3)cc2)cn1,3.31,,pKb [2]: 4.19; log(IA) [1]: 0.52; fold change (FC) [3]: 7
Cn1cc(-c2ccc(Cn3cc(C(=O)NC4CCNCC4)c4ncccc43)cc2)cn1,Active,,
Cn1cc(-c2ccc(Cn3cc(C(=O)Nc4ccccc4O)c4ncccc43)cc2)cn1,14%,inactive,
CCNC(=O)c1cn(Cc2ccc(-c3cnn(C)c3)cc2)c2cccnc12,3.63,,pKb [2]: 4.61; log(IA) [1]: 0.56
Cn1cc(-c2ccc(Cn3cc(C(=O)N[C@H]4CC[C@H](O)CC4)c4ncccc43)cc2)cn1,Active,,
Cn1cc(-c2ccc(Cn3cc(C(N)=O)c4ncccc43)cc2)cn1,,Active,
Cn1cc(-c2ccc(Cn3cc(C(=O)N[C@H]4CCCO[C@@H]4O)c4ncccc43)cc2)cn1,Active,,
COc1ccc(Cn2cc(C(=O)O)c(=O)c3ccccc32)cc1,,,pKb [4]: 5.48; Intrinsic activity [5]: 2.09; log(IA) [5]: 0.32

SMILES,Intrinsic activity [1],Activity [3],further results
Cn1cc(-c2ccc(Cn3cc(C(=O)N[C@@H]4CCCC[C@H]4O)c4c(F)cc(F)cc43)cn2)cn1,,,EC50 [6]: 4.8 µM; EC50 [7]: 0.21 µM
Cn1cc(-c2ccc(Cn3cc(C(=O)NC4CCC(=O)CC4)c4ncccc43)cc2)cn1,Active,,
CCN(CC)C(=O)c1cn(Cc2ccc(-c3cnn(C)c3)cc2)c2cccnc12,0,,pKb [2]: 4.43
Cn1cc(-c2ccc(Cn3cc(C(=O)N[C@H]4CCCC[C@@H]4O)c4ccccc43)cc2)cn1,Active,Active,
CN(C)C(=O)c1cn(Cc2ccc(-c3cnn(C)c3)cc2)c2cccnc12,inactive,Active,
Cn1cc(-c2ccc(Cn3cc(C(=O)N[C@H]4CCOC[C@@H]4O)c4ncccc43)cc2)cn1,Active,,
Cn1cc(-c2ccc(Cn3cc(C(=O)N[C@H]4CCCC[C@@H]4O)c4c(Cl)cccc43)cc2)cn1,Active,Active,
Cn1cc(-c2ccc(Cn3cc(C(=O)N4CCNCC4)c4ncccc43)cc2)cn1,Active,,
Cn1cc(-c2ccc(Cn3cc(C(=O)N[C@H]4CCC[C@@H]4O)c4ncccc43)cc2)cn1,Active,,
Cn1cc(-c2ccc(Cn3cc(C(=O)N[C@H]4CCCC[C@@H]4O)c4ncccc43)cc2)cn1,22.9,Active,pKb [4]: 5.92; log(IA) [1]: 1.36
Cn1cc(-c2ccc(Cn3cc(C(=O)N4CCN(C(=O)OC(C)(C)C)CC4)c4ncccc43)cc2)cn1,,inactive,
Cc1cnc(C(=O)N[C@@H]2CCOC[C@H]2O)cc1Cc1ccc(-c2cscn2)cc1,,,pKb [4]: 6.2
Cn1cc(-c2ccc(Cn3cc(C(=O)N[C@H]4CCCC[C@@H]4O)c4c(F)cccc43)cc2)cn1,Active,Active,
Cn1cc(-c2ccc(Cn3cc(C(=O)N[C@H]4CCCC[C@@H]4N)c4ncccc43)cc2)cn1,,Active,
Cn1cc(-c2ccc(Cn3cc(C(=O)Nc4ccccc4)c4ncccc43)cc2)cn1,73%,,
